Assays:
[1] = molecular target: T1, Nuclear receptor subfamily 1 group I member 3 (Homo sapiens, UniProt Q14994); experiment: Agonist activity at CAR expressed in human HepG2 cells at 1 to 20 uM after 48 hrs by p(ER6)3-luciferase reporter gene assay; type: cell-based; conditions: hepg2, 48 h
T1 sequence (Q14994 whole entry): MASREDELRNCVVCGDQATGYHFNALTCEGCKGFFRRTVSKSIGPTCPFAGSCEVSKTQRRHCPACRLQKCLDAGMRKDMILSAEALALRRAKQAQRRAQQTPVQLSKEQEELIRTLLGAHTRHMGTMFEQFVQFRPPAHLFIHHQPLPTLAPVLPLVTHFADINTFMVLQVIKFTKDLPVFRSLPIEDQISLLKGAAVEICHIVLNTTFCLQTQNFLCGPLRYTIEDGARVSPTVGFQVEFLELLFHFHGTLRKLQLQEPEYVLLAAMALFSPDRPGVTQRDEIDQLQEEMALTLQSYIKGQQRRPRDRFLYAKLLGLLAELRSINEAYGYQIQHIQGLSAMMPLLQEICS
In short: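 HepG2 cells transiently co-transfected with p(ER6)3-luc reporter, wild-type CAR expression vector and pRL-TK normalization plasmid; after 24 h stabilization, treated with compounds or vehicle (DMSO 0.1%, v/v) for 48 h. Firefly and Renilla luciferase read; fold change versus vehicle (set to 1), means ± SD of triplicates from a representative experiment.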

[2] = molecular target: T2, Nuclear receptor subfamily 1 group I member 2 (Homo sapiens, UniProt O75469); experiment: (§1) Agonist activity at PXR expressed in human HepG2 cells after 24 hrs by p3A4-luciferase reporter gene assay
T2 sequence (O75469 whole entry): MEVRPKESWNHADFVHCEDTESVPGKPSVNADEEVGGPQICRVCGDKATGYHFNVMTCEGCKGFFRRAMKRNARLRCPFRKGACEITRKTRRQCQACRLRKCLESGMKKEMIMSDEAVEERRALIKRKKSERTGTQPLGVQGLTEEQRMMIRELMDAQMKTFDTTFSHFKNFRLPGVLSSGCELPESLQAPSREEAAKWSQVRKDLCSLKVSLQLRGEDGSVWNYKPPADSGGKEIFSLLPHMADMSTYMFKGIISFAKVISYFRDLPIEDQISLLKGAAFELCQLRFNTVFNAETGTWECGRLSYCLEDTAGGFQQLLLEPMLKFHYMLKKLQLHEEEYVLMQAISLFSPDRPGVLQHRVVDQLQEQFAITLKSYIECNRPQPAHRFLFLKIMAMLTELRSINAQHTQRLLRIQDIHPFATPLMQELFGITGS

PXR (NR1I2) = molecular target: T3, PXR (NR1I2) (Homo sapiens, UniProt O75469); experiment: as §1; conditions: human, HepG2 cells expressing PXR
T3 sequence (O75469 whole entry): T2 sequence (O75469 whole entry)

AHR = molecular target: T4, AHR (Homo sapiens, UniProt P35869); experiment: (§2) Agonist activity at AHR expressed in human HepG2 cells after 24 hrs by pXRE-luciferase reporter gene assay; type: cell-based; conditions: human, HepG2 cells expressing AHR; read-out: Imax
T4 sequence (P35869 whole entry): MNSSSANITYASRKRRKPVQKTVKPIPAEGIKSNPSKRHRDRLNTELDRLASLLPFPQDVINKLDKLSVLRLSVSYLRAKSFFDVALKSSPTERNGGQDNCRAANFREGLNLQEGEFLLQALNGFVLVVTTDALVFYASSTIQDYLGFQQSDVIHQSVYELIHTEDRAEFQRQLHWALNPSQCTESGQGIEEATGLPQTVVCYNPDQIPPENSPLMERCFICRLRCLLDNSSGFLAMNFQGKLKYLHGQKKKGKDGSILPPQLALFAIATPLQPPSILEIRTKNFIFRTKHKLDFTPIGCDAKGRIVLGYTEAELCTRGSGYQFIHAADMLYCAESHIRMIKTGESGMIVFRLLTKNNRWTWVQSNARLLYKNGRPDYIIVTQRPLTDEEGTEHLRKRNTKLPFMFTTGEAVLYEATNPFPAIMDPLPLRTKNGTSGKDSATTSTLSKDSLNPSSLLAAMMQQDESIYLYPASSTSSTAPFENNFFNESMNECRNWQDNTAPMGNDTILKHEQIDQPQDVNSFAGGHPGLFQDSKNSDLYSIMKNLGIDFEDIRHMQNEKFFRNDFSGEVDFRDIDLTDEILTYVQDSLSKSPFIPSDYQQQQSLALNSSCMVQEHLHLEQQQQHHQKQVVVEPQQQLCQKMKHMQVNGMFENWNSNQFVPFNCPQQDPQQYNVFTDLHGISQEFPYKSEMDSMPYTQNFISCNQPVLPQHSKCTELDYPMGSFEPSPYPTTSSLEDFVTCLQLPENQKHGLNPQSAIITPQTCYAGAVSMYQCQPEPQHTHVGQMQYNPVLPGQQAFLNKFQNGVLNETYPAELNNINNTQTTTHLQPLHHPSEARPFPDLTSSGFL

[3] = molecular target: T5, Aryl hydrocarbon receptor (Homo sapiens, UniProt P35869); experiment: as §2; type: cell-based
T5 sequence (P35869 whole entry): T4 sequence (P35869 whole entry)

[4] = molecular target: T2, Nuclear receptor subfamily 1 group I member 2; experiment: Agonist activity at PXR in human primary hepatocytes assessed as upregulation of MDR/ABCB1 mRNA expression at 10 uM after 24 hrs by qRT-PCR method; type: cell-based, Hepatocyte
[5] = molecular target: T5, Aryl hydrocarbon receptor; experiment: Agonist activity at AHR in human HepaRG cells assessed as upregulation of CYP1B1 mRNA expression at 10 uM after 24 hrs by qRT-PCR method; type: cell-based
Cytochrome P450 2B6 = molecular target: T6, Cytochrome P450 2B6 (Homo sapiens, UniProt P20813); experiment: Inhibition of recombinant human CYP2B6 by P450-Glo luminescence assay; type: ADME
T6 sequence (P20813 whole entry): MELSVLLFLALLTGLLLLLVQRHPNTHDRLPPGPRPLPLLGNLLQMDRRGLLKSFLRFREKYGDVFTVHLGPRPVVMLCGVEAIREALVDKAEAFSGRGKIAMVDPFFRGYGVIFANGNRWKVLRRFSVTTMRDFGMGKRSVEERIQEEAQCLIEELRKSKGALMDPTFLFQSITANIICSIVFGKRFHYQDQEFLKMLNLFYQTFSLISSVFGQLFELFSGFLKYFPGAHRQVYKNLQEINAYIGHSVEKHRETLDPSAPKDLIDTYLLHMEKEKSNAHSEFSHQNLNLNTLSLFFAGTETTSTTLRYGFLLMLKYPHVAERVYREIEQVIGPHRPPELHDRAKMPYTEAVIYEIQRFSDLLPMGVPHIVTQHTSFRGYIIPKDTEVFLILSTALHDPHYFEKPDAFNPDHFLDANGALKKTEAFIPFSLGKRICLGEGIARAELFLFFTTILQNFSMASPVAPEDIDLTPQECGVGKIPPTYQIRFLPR

Cytochrome P450 2C9 = Cytochrome P450 2C9 (Homo sapiens, UniProt P11712); experiment: Inhibition of recombinant human CYP2C9 by P450-Glo luminescence assay; type: ADME
Cytochrome P450 2D6 = Cytochrome P450 2D6 (Homo sapiens, UniProt P10635); experiment: Inhibition of recombinant human CYP2D6 by P450-Glo luminescence assay; type: ADME
Cytochrome P450 2D6, sequence (P10635 whole entry): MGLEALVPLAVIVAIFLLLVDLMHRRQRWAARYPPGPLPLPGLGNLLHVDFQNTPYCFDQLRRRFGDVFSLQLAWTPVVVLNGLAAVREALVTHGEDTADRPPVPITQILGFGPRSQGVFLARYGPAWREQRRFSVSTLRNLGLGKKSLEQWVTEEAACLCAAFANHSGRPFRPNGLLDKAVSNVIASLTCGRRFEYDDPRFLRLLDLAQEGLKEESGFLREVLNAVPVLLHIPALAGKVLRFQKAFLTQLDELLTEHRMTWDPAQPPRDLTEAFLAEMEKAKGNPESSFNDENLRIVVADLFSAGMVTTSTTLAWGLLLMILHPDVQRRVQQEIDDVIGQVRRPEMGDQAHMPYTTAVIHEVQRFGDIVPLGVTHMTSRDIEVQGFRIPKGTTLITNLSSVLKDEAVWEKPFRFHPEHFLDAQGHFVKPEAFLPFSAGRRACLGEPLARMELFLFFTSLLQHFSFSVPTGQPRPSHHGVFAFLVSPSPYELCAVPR

Cytochrome P450 2C9, sequence (P11712 whole entry): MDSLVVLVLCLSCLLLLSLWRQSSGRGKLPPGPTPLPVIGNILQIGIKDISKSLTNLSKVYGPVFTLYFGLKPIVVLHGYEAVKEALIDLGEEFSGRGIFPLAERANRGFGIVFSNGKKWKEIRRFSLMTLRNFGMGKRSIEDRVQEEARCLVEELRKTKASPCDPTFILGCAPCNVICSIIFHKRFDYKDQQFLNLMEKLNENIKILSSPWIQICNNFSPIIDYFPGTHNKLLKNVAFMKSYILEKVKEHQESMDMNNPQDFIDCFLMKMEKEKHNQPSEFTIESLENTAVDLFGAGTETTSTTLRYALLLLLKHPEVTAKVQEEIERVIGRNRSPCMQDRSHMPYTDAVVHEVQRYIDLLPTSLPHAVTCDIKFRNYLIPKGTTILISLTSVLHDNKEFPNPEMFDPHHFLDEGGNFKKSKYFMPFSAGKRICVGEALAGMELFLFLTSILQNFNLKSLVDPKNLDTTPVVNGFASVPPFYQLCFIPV

Activity [1]	EC50 [2]	Emax at 24 h (PXR (NR1I2))	Emax at 24 h (AHR)	EC50 [3]	Activity [4]	Activity [5]	IC50 (Cytochrome P450 2B6)	IC50 (Cytochrome P450 2C9)	IC50 (Cytochrome P450 2D6)	IC50 (Cytochrome P450 2D6; read-out: IC50)	Compound
Active	860 nM	165%	266%	630 nM	Active	Active	35.7 µM	11 µM	Not Active	–	COc1cccc(-c2nc3ccccc3c(=S)[nH]2)c1
Active	> 3000 nM	> 250%	290%	7300 nM	Active	Active	36.2 µM	5.03 µM	Not Active	–	COc1cccc(-c2nc(OC)c3ccccc3n2)c1
Active	> 3500 nM	> 250%	219%	2300 nM	Active	Active	31.8 µM	4.19 µM	–	17.3 µM	COc1cccc(-c2nc(SC)c3ccccc3n2)c1
